The species entered for data set [1] is Mus musculus. Put plainly: Ratio of acetylsalicylic acid ED50 to compound ED50 for analgesic activity in Albino-Swiss mouse assessed as protection against phenylbenzoquinone-induced writhing. Format: functional. In a few lines: (§1)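 Mice (groups of 6–8) dosed i.p. at 3.125–50 mg/kg as 0.5% methylcellulose suspension; 30 min later 0.02% phenylbenzoquinone (ethanol–water 5:95) 0.25 ml i.p. Writhes counted for 10 min starting 5 min after irritant. % effect versus control writhing count; ED50 with confidence limits by Litchfield and Wilcoxon.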
On the technique in general: An intraperitoneal irritant provokes the stretching counted in writhing tests.

For data set [2], the system named is Mus musculus. Put plainly: Analgesic activity in Albino-Swiss mouse assessed as inhibition of heat-induced paw licking or jumping behavior administered as ip measured after 30 mins for 45 secs by Eddy and Leimbach's hot plate method. The data set is classed as functional. In a few lines:
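Compound i.p. in 0.5% methylcellulose suspension (10 ml/kg), groups of 6–8 mice. Placed on plate at 54–56 °C; latency to forepaw licking or jumping timed by stop-watch before and 30 min after dosing, 45 s cut-off. Latency prolongation compared statistically. Morphine 1, 3, 6 mg/kg and acetylsalicylic acid 100–400 mg/kg i.p. as references.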
On the technique in general: Hot-plate and tail-flick tests time the reaction to a heat stimulus.

Data set [3] is described as follows: Acute toxicity in ip dosed Albino-Swiss mouse. The data set is classed as organism-based. To be noted: in vivo. In a few lines:
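Mice (20–24 g) given compound i.p. as 0.5% methylcellulose suspension, 10 ml/kg, in rising doses up to 2000 mg/kg; six animals per dose. Deaths counted at 24 h, general behaviour watched for 6 h. LD50 by Litchfield and Wilcoxon.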

Data set [4] deals with Mus musculus. Put plainly: Analgesic activity in Albino-Swiss mouse assessed as protection against phenylbenzoquinone-induced writhing administered as ip 30 mins before phenylbenzoquinone challenge measured after 5 mins. Format: functional. The gist of the method:
as §1

The target in data set [5] is Mu-type opioid receptor (Rattus norvegicus, UniProt P33535). Description: Displacement of [3H]-dihydromorphine from mu opioid receptor in rat cerebral cortex by liquid scintillation counting. Format: tissue-based. In a few lines: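 Rat cerebral cortex homogenised in 50 mM Tris-HCl pH 7.6, washed by centrifugation at 48,000 × g, preincubated 30 min at 37 °C to remove endogenous opioids. Membranes incubated with 0.2 nM [3H]dihydromorphine and 7–8 compound concentrations (10^-11–10^-4 M); nonspecific binding with levallorphan. Filtration on GF/C, two washes, scintillation counting, duplicates. Result given as Ki.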
Sequence of Mu-type opioid receptor (P33535 whole entry): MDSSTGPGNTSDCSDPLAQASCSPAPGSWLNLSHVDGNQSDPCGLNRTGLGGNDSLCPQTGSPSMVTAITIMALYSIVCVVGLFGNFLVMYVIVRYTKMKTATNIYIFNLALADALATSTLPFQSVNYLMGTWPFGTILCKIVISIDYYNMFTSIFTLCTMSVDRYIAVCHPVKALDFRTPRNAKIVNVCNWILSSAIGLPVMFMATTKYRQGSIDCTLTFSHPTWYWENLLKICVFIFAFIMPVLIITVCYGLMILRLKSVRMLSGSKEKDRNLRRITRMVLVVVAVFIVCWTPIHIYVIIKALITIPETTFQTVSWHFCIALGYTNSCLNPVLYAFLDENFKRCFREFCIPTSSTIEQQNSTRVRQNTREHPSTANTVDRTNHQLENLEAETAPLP
Background: In a radioligand displacement assay an active substance lowers the binding of a labelled ligand.

The species entered for data set [6] is Mus musculus. Description: Ratio of morphine ED50 to compound ED50 for analgesic activity in Albino-Swiss mouse by Eddy and Leimbach's hot plate method. Format: functional.
The test system of data set [7] is Mus musculus. Description: Toxicity in ip dosed Albino-Swiss mouse assessed as decrease in locomotor activity at hot plate test ED50 after 1 hr. The data set is classed as organism-based. Further details: scale not given: the % may be the effect or the level left. To be noted: in vivo. In a few lines: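 Mice (Albino-Swiss, 20–24 g) received compound i.p. as a 0.5% methylcellulose suspension (10 ml/kg). After 30 min, each mouse was put alone for a 30-min session in a circular photoresistor actometer (30 cm diameter, two photocells, impulse counter), which counted movements.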

The test system of data set [8] is Mus musculus. Put plainly: Analgesic activity in Albino-Swiss mouse assessed as inhibition of heat-induced paw licking or jumping behavior at 200 mg/kg, ip measured after 30 mins for 45 secs by Eddy and Leimbach's hot plate method. Format: functional, organism-based. Further details: dose 200 mg/kg. The gist of the method:
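Albino-Swiss mice (20–24 g), groups of 6–8, dosed i.p. as a suspension in 0.5% methylcellulose (10 ml/kg). Each mouse was placed on a metal plate at 54–56 °C, and time to forepaw licking or jumping was stopwatch-timed before and 30 min after dosing, with a 45 s cut-off. Latency prolongation was compared by Student's t-test.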

Calls of active or inactive are those of the source.

Broadly, the ED50 is the dose that gives a 50% effect, or the effect in half of the subjects. As a reminder, the LD50 is the dose at which mortality reaches 50%. With `Cc1c2c(=O)[nH]n(CCN3CCN(Cc4ccc5c(c4)OCO5)CC3)c(=O)c2c(C)n1-c1ccccc1`, the “Ratio ED50” value in data set [1] worked out at 100. Moreover, in data set [2], the ED50 result was “inactive”. For the same compound, the median lethal dose (LD50) in data set [3] was over 2000 mg/kg. Further, the ED50 in data set [4] turned out to be 1.92 mg/kg.
The IC50 is the point on the concentration scale where inhibition reaches its midpoint. One may read the Ki as a measure of affinity in units of concentration, obtained from inhibition or displacement. As for `Cc1c2c(=O)[nH]n(CCN3CCN(c4ccccc4F)CC3)c(=O)c2c(C)n1-c1ccccc1`, the half-inhibitory concentration (IC50) in data set [5] amounted to 24.2 µM. The Ki in data set [5] is 11.1 µM. Further, the “Ratio ED50” value in data set [1] is given as 100; in data set [6] it was 3. The median effective dose (ED50) was determined as 15 mg/kg in data set [2] (0.5 h) and 0.31 mg/kg in data set [4]. Further, in data set [3], the median lethal dose (LD50) is over 2000 mg/kg. For the same compound, the Activity in data set [7] amounted to 20%.
In data set [5], `C=CCN1CC[C@]23CCCC[C@H]2[C@H]1Cc1ccc(O)cc13` [LEVALLORPHAN] registered an IC50 of 0.000634 µM.
`Cc1c2c(=O)[nH]n(CCN3CCN(C(c4ccccc4)c4ccccc4)CC3)c(=O)c2c(C)n1-c1ccccc1`: the “Ratio ED50” value in data set [1] is recorded as 100. Further, the ED50 entry in data set [2] was “inactive”. The LD50 in data set [3] is over 2000 mg/kg. Further, in data set [4], the ED50 stood at 1.83 mg/kg.
In the same order, the values of `Cc1c2c(=O)[nH]n(CCN3CCN(c4ccccn4)CC3)c(=O)c2c(C)n1-c1ccccc1` are 100, “inactive”, over 2000 mg/kg and 6.84 mg/kg.
Turning to `CC(=O)Oc1ccccc1C(=O)O`, the inhibition entry in data set [8] was “inactive”.
In the case of `COc1ccccc1N1CCN(CCCOc2nn(C)c(=O)c3c(C)n(-c4ccccc4)c(C)c23)CC1`, the ED50 entry in data set [2] is “inactive”. In data set [3], this compound yielded an LD50 of over 2000 mg/kg. The ED50 in data set [4] stood at 11.2 mg/kg.
Turning to `Cc1c2c(=O)[nH]n(CCN3CCN(c4ccccc4Cl)CC3)c(=O)c2c(C)n1-c1ccccc1`, the “Ratio ED50” value in data set [1] was 100. For the same compound, in data set [2], the ED50 result is “inactive”. This compound also had a median lethal dose (LD50) in data set [3] of over 2000 mg/kg. In data set [4], the 50% effective dose (ED50) turned out to be 3.77 mg/kg.
In data set [5], `COc1cccc(C2(O)CCCCC2CN(C)C)c1` (centres undefined) [TRAMADOL] showed an inhibitory constant (Ki) of 2.4 µM.
As to `Cc1c2c(=O)[nH]n(CCN3CCN(C/C=C/c4ccccc4)CC3)c(=O)c2c(C)n1-c1ccccc1`, in data set [1], the “Ratio ED50” value amounted to 100. In addition, the ED50 entry in data set [2] was “inactive”. The median lethal dose (LD50) in data set [3] was over 2000 mg/kg. In addition, in data set [4], the ED50 came to 1.25 mg/kg.
In the same order, the values of `Cc1c2c(=O)[nH]n(CCN3CCN(Cc4ccccc4)CC3)c(=O)c2c(C)n1-c1ccccc1` are 100, “inactive”, over 2000 mg/kg and 0.04 mg/kg.
As for `Cc1c2c(OCCCN3CCN(c4ccccc4)CC3)nn(C)c(=O)c2c(C)n1-c1ccccc1`, in data set [2], the ED50 entry is “inactive”. The compound further showed a median lethal dose (LD50) in data set [3] of 1420 mg/kg. Moreover, the ED50 in data set [4] was 7.9 mg/kg.
For the compound `Cc1c2c(=O)[nH]n(CCN3CCN(c4cccc(C(F)(F)F)c4)CC3)c(=O)c2c(C)n1-c1ccccc1`, the “Ratio ED50” value in data set [1] came out at 100; in data set [6], 3. Besides, the median effective dose (ED50) stood at 15.9 mg/kg in data set [2] (0.5 h) and 1.23 mg/kg in data set [4]. Besides, the LD50 in data set [3] was over 2000 mg/kg. Also, in data set [7], the Activity was 20%.
Turning to `Cc1ccc(Cl)cc1N1CCN(CCn2[nH]c(=O)c3c(C)n(-c4ccccc4)c(C)c3c2=O)CC1`, the half-inhibitory concentration (IC50) in data set [5] was 5.6 µM. Moreover, in data set [5], the affinity corresponds to a Ki of 2.6 µM. Besides, the “Ratio ED50” value in data set [1] is recorded as 100; in data set [6] it was 3. The 50% effective dose (ED50) in data set [2] (0.5 h) amounted to 10.3 mg/kg; in data set [4], 0.55 mg/kg. The same compound returned a median lethal dose (LD50) in data set [3] of over 2000 mg/kg. Moreover, the Activity in data set [7] was determined as 45%.
Consider `CN1CC[C@]23c4c5ccc(O)c4O[C@H]2[C@@H](O)C=C[C@H]3[C@H]1C5` [MORPHINE], for which the ED50 stood at 3.5 mg/kg in data set [2] (0.5 h) and 2.44 mg/kg in data set [4].
As to `Cc1c2c(=O)[nH]n(CCN3CCC(Cc4ccccc4)CC3)c(=O)c2c(C)n1-c1ccccc1`, in data set [1], the “Ratio ED50” value was 100. Moreover, the ED50 result in data set [2] was “inactive”. Moreover, the LD50 in data set [3] is over 2000 mg/kg. For the same compound, the 50% effective dose (ED50) in data set [4] was determined as 1.91 mg/kg.
The matching figures for `COc1ccccc1N1CCN(CCn2[nH]c(=O)c3c(C)n(-c4ccccc4)c(C)c3c2=O)CC1`: 100, “inactive”, over 2000 mg/kg and 8.02 mg/kg.
As to `Cc1c2c(=O)[nH]n(CCN3CCN(c4ccccc4)CC3)c(=O)c2c(C)n1-c1ccccc1`, the “Ratio ED50” value in data set [1] is 100. For the same compound, the ED50 result in data set [2] was “inactive”. Also, the LD50 in data set [3] was over 2000 mg/kg. Also, in data set [4], the ED50 amounted to 1.48 mg/kg.

(Values after ChEMBL document CHEMBL1828600, “Derivatives of pyrrolo[3,4-d]pyridazinone, a new class of analgesic agents” (Eur J Med Chem, 2011).)
